Laboratory results from ChEMBL document CHEMBL1154054, “Novel 4-(morpholin-4-yl)-N'-(arylidene)benzohydrazides: synthesis, antimycobacterial activity and QSAR investigations” (Eur J Med Chem, 2009).

Columns and labels:
Type in all cases: functional
Design in all cases: scale not given: the % may be the effect or the level left
[1] = tested on: Mycobacterium tuberculosis; assay: Antimycobacterial activity against Mycobacterium tuberculosis H37Rv assessed as reduction in relative light units at 0.05 ug/ml after 72 hrs by LRP assay
How it was run: (§1)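 Luciferase reporter phage assay on M. tuberculosis (H37Rv, or clinical isolates resistant to S, H, R and E). Each sample had two drug-free controls and four drug concentrations, incubated 72 h at 37 °C. High-titer phAE129 phage plus 0.1 M CaCl₂ was added, then 4 h at 37 °C. Equal volume D-luciferin (0.3 mM, pH 4.5 citrate) was added; RLU integrated 10 s, duplicate mean; % RLU reduction vs control.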

[2] = tested on: Mycobacterium tuberculosis; assay: Antimycobacterial activity against Mycobacterium tuberculosis H37Rv assessed as reduction in relative light units at 0.5 ug/ml after 72 hrs by LRP assay; how it was run: as §1
[3] = tested on: Mycobacterium tuberculosis; assay: Antimycobacterial activity against Mycobacterium tuberculosis H37Rv assessed as reduction in relative light units at 5 ug/ml after 72 hrs by LRP assay; how it was run: as §1
[4] = tested on: Mycobacterium tuberculosis; assay: Antimycobacterial activity against Mycobacterium tuberculosis H37Rv assessed as reduction in relative light units at 10 ug/ml after 72 hrs by LRP assay; how it was run: as §1

SMILES | Activity [1] | Activity [2] | Activity [3] | Activity [4]
Cc1ccc(/C=N/NC(=O)c2ccc(N3CCOCC3)cc2)cc1 | 24.19% | 97.29% | 97.75% | 98.18%
COc1cc(/C=N/NC(=O)c2ccc(N3CCOCC3)cc2)cc(OC)c1OC | 49.68% | 96.51% | 97.59% | 97.77%
O=C(N/N=C1\C=CCO1)c1ccc(N2CCOCC2)cc1 | 15.04% | 96.9% | 98.41% | 97.55%
O=C(N/N=C/c1ccc(F)cc1)c1ccc(N2CCOCC2)cc1 | 96.78% | 98.22% | 98.98% | 99.09%
O=C(N/N=C/c1ccc(O)cc1)c1ccc(N2CCOCC2)cc1 | 51.79% | 77.81% | 97.53% | 97.24%
COc1ccc(/C=N/NC(=O)c2ccc(N3CCOCC3)cc2)cc1 | 30.04% | 96.24% | 98.1% | 97.18%
O=C(N/N=C/c1cccc([N+](=O)[O-])c1)c1ccc(N2CCOCC2)cc1 | 9.118% | 98.04% | 98.4% | 98.4%
O=C(N/N=C/c1ccc(Cl)cc1)c1ccc(N2CCOCC2)cc1 | 78.09% | 98.02% | 98.38% | 99.26%
O=C(N/N=C\C=C\c1ccccc1)c1ccc(N2CCOCC2)cc1 | 63.16% | 98.96% | 97.82% | 97.32%
CN(C)c1ccc(/C=N/NC(=O)c2ccc(N3CCOCC3)cc2)cc1 | 20.85% | 98.09% | 98.49% | 98.82%
NNC(=O)c1ccncc1 [ISONIAZID] | 96% | 98.42% | 99.01% | 98.99%
